OX1R antag-1: OX1R (human) antagonism; OX1R-expressing cells, FRET antagonist read-out; AID 485270; actives 1.8% (n = 330,000); inhibition, % at 6.6 µM; in the data active means inhibition mostly above about 38%, no sharp cut-off; inactive means mostly below about 40%
Target sequence (O43613 whole entry, looked up): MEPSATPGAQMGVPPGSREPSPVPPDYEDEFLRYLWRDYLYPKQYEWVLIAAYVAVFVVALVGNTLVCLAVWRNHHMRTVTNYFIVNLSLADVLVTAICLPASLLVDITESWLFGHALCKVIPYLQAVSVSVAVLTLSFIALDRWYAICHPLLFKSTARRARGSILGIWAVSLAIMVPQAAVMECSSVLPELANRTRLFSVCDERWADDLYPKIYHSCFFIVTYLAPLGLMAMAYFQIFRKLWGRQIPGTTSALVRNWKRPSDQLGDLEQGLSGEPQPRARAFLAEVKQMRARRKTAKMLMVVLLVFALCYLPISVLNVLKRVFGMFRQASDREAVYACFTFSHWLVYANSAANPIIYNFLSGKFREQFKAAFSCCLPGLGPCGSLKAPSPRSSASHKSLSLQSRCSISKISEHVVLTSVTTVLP
OX1R antag-2: antagonists of human orexin 1 receptor | CHO/OX1R cells, Fluo-8 calcium fluorescence, orexin A | O43613 | actives 0.43% (n = 330,000) | inhibition, % at 5 µM;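 active means inhibition above its plate's threshold, mean inhibition of all tested compounds on the plate plus 3 SD, cut at about 37% in these data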
CHO-K1 Ca ag: nonselective activator or artifact in parental CHO-K1 cells | Fluo-8 calcium fluorescence; scaled to maximal ATP response, vehicle zero | activation, % at 3 µM | actives 0.48% (n = 360,000) | AID 602248; in the data active means activation above about 15%;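 further: untransfected CHO-K1 host cells lacking M1 receptor as counterscreen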
M1 PAM parental: nonselective activator or artifact in parental CHO-K1 calcium assay. activation, % at 3 µM. ATP EC20, Fluo-8 calcium fluorescence; 0% at ATP EC20, 100% at ATP max. actives 0.02% (n = 360,000). AID 602247;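 active means activation above the run cutoff, the mean activation of all test compounds plus 3 SD, cut at about 40% in these data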;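 further: peak over basal fluorescence ratio in a 140 s read after ATP addition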
CHO parental Ca: signal in parental CHO cells, OX1R antagonist counter-screen. actives 0.63% (n = 330,000). AID 463079. parental CHO-K1, ATP-induced calcium, Fluo-8 fluorescence. inhibition, % at 5.6 µM;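 active means inhibition above that plate's mean sample inhibition plus 3 SD, cut at about 26% in these data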
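Material: parental CHO cells / Compound: single nominal dose of 5.6 µM per compound / Signal: Fluo-8 fluorescence / Replicates: singlicate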
CHO-K1 Ca antag: nonselective inhibitor or artifact in parental CHO-K1 cells | ATP-induced calcium, Fluo-8 fluorescence | inhibition, % at 3 µM | actives 0.6% (n = 360,000) | AID 602250;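 active means inhibition above a per-plate cutoff, the plate's mean sample inhibition plus 3 SD, cut at about 24% in these data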
Each line names hits and unclear results; the compound was inactive in the other large screens. In the library only some 2.9% were active in any assay of this set; here they are far more common.

O=[N+]([O-])c1ccc(S(=O)(=O)N2CCN(C3CCN(Cc4ccccc4)CC3)CC2)cc1	OX1R antag-1 63
Cc1ccc(NCCC(=O)c2cccc([N+](=O)[O-])c2)c(C)c1	none
Cc1ccsc1C(=O)N(Cc1nnc(-c2ccccc2Cl)o1)C1CC1	none
CSc1ccccc1OCc1cc(C(=O)N(C)C2CCCc3ccccc32)no1 (stereo unspecified)	none
N/C(=N\OC(=O)CC1CCCCC1)c1ccncc1	CHO-K1 Ca ag 17
CCC1(CC)NC(=O)N(CC(=O)N2CCc3ccccc32)C1=O	none
O=C(COC(=O)c1ccc(F)cc1F)NC1CC1	CHO-K1 Ca antag 30.3
C=CCNC(=S)Nc1ccc(Br)cc1F	none
O=C(NNC(=O)c1cc(-c2ccccc2)nn1-c1ccccc1)c1ccccc1	none
CCOc1ccc(NC(=O)N[C@@H](Cc2ccccc2)C(=O)O)cc1	none
CN(C(=O)COC(=O)CSc1ccc([N+](=O)[O-])cc1)C1CCS(=O)(=O)C1 (stereo unspecified)	none
CC(C)Nc1nc(NC(C)C)nc(NS(=O)(=O)c2ccc(N)cc2)n1	none
C[C@@H](C(=O)Nc1ccc2ccccc2c1)[C@@H]1C[C@@]1(C)[C@@H](NC(=O)c1ccccc1)c1ccccc1	none
CCOC(=O)N1CCN(C(=O)c2c[nH]c3ccc(S(=O)(=O)N(C)c4cccc(C)c4)cc3c2=O)CC1	none
COc1ccccc1/C=C/CN1CCC(Oc2ccc(C(=O)N3CCCC3)cc2)CC1	CHO-K1 Ca antag 25.7
O=C(c1cc(-c2cccs2)nc2ccccc12)N1CCN(CCO)CC1	none (no result: OX1R antag-1, OX1R antag-2, CHO parental Ca)
O=C(NC(=S)NNC(=O)c1ccco1)c1ccc(Br)cc1	CHO-K1 Ca ag 18
Cc1cn([C@@H](CCCCNC(=O)OC(C)(C)C)C(=O)NCCCCCCCCCCC(=O)N2CCN(C(=O)OC(C)(C)C)CC2)nn1	OX1R antag-1 61, CHO-K1 Ca ag 16, CHO parental Ca 61
CCN1C(=O)N/C(=C/c2ccc(Sc3ccc(C)cc3)o2)C1=O	OX1R antag-2 61.1, CHO parental Ca 63.9
O=C(Nc1nnc(-c2ccc3c(c2)CCCC3)o1)c1ccc(Cl)cc1Cl	OX1R antag-1 55
Cc1cc2oc(=O)cc(CN(C)Cc3ccccc3)c2cc1C(C)C	CHO parental Ca 31
Cc1cccc(C)c1NC(=O)CN(C)C(=O)c1ccc(COc2ccccc2)cc1	none
CC(NS(=O)(=O)c1ccc2c(c1)C(=O)c1cc(S(=O)(=O)NC(C)C(=O)O)ccc1-2)C(=O)O (stereo unspecified)	OX1R antag-1 60
O=C(NCC1CCN(c2ccc(S(=O)(=O)N3CCOCC3)cc2)CC1)Nc1ccccc1F	none
CCc1ccccc1N(C1=NCCCS1)S(=O)(=O)c1ccc(C(C)(C)C)cc1	OX1R antag-1 51
COc1ccc(/C=N/Nc2nncn2N)cc1Br	OX1R antag-1 65
CCCCN(C)C(=O)c1nc2ccccn2c1CN1CCN(C(=O)c2cccs2)CC1	none
CCOc1ccc(CCNC(=O)CSc2nnnn2C)cc1OCC	CHO-K1 Ca ag 16
CCCS(=O)(=O)N1CCCC(C(=O)NCCN(Cc2ccccc2)C(C)C)C1 (stereo unspecified)	CHO-K1 Ca antag 32
COc1cc(CNc2ccc3[nH]c(=O)[nH]c3c2)ccc1OCC(=O)NC(C)(C)C	CHO parental Ca 99
Nc1cccc(N2C(=O)c3cccc4c(N)ccc(c34)C2=O)c1	CHO-K1 Ca ag 15
Cc1cc(C)cc(Nc2ccc([N+](=O)[O-])nc2[N+](=O)[O-])c1	OX1R antag-1 61
CCOC(=O)C1(C)CCCN1C(=O)c1c(F)cccc1F (stereo unspecified)	none (no result: OX1R antag-1, OX1R antag-2, CHO parental Ca)
CSc1cccc(NC(=O)CN(C)S(=O)(=O)c2ccccc2)c1	OX1R antag-1 50
Cc1ccc(/C=N\NC(=O)c2cc([N+](=O)[O-])cc([N+](=O)[O-])c2)o1	OX1R antag-1 65.4
COc1ccc(F)cc1-c1cc(C(=O)NCc2cc(C(F)(F)F)cc(C(F)(F)F)c2)[nH]n1	none (no result: OX1R antag-1, OX1R antag-2, CHO parental Ca)
Cc1cc(NC(=O)c2ccc(N(C)S(=O)(=O)c3ccccc3)cc2)no1	CHO-K1 Ca ag 17
O=C(Oc1ccc(C(=S)N2CCOCC2)cc1)c1ccccc1[N+](=O)[O-]	OX1R antag-1 56
CCCc1cc(C(=O)Nc2ccc(C(C)=O)cc2)no1	CHO parental Ca 28.3
CCCCOC(=O)CSCC(=O)N1N=C(c2cccs2)CC1c1ccc(F)cc1 (stereo unspecified)	CHO parental Ca 29
CCn1nnnc1SCC(=O)N1N=C(c2cccs2)CC1c1cccs1 (stereo unspecified)	none (no result: OX1R antag-1, OX1R antag-2, CHO parental Ca)
CC1(C)CC[C@]2(C(=O)O)CC[C@]3(C)C(=CC[C@@H]4[C@@]5(C)CC[C@H](O)C(C)(C)[C@@H]5CC[C@]43C)[C@@H]2C1	none
O=C(NCCn1cc(SCc2ccccc2F)c2ccccc21)c1c(F)cccc1F	CHO parental Ca 80
COC(=O)C1=C(CS(=O)(=O)c2ccc(Cl)cc2)NC(=O)NC1c1ccc(O)cc1 (stereo unspecified)	none
O=C(COc1ccc(S(=O)(=O)NCc2ccccc2)cc1)NCc1cccnc1	none (no result: OX1R antag-1, OX1R antag-2, CHO parental Ca)
CC(=O)NS(=O)(=O)c1ccc2c(c1)C(=O)c1cc(S(=O)(=O)NC(C)=O)ccc1-2	OX1R antag-1 58
CC(Sc1ncn[nH]1)C(=O)c1c(N)n(C)c(=O)n(C)c1=O (stereo unspecified)	none
CN(C)c1ccc(-c2nnc(-c3ccccc3F)o2)cc1	OX1R antag-1 51, CHO-K1 Ca ag 19
CCCCCCCCCCn1c2c(c(=N)c3c1CCC3)CCC2	OX1R antag-2 48
COc1cccc(Cn2cccc(NC(=O)Nc3ccc(C#N)cc3)c2=O)c1	OX1R antag-2 52, CHO parental Ca 47
Nc1nc(-c2ccccc2)nc(-c2ccccc2O)n1	OX1R antag-1 52.4
CCN(C(=O)COC(=O)c1ccc([N+](=O)[O-])o1)C1CCCCC1	OX1R antag-1 29.3
Cn1c(=O)c2cc(NC(=O)NCCc3cccs3)ccc2n1-c1ccc(C(C)(C)C)cc1	none (no result: OX1R antag-1, OX1R antag-2, CHO parental Ca)
CCOc1ccc2nc(N3CCOCC3)nc(C)c2c1	none
CCN(CC)S(=O)(=O)c1cc(NC(=O)COC(=O)c2c(C)noc2C)ccc1C	none
CC1CCN(CCCNc2cc(NCCO)c([N+](=O)[O-])c3nonc23)CC1	OX1R antag-1 37.7
Cc1cnc(C(=O)NC(Cc2ccccc2)c2ccccc2)cn1 (stereo unspecified)	none
O=C(CSc1nc2ccccc2o1)NCC1CCCO1 (stereo unspecified)	none
O=C1Nc2ccc(Br)cc2/C1=C/C1CC=CCC1 (stereo unspecified)	CHO parental Ca 32.7
CC1Oc2ccccc2N(CC(=O)Nc2ccc(F)cc2)C1=O (stereo unspecified)	none
CC(Oc1ccc(Cl)cc1)C(=O)Nc1ccc(S(=O)(=O)N2CCOCC2)cc1 (stereo unspecified)	CHO-K1 Ca ag 36
CCc1cc2c(SCC(=O)NCC3CCCO3)ncnc2s1 (stereo unspecified)	none
CCOc1ccc(CCNS(=O)(=O)c2c(C)nc3scc(C)n3c2=O)cc1OCC	none
COc1ccccc1C(=O)NC(=Nc1nc2ccccc2o1)NC(=O)c1ccccc1OC	OX1R antag-1 36, OX1R antag-2 82, CHO parental Ca 48

Source: PubChem
